Test results: ChEMBL document CHEMBL4834428
The source made the active and inactive calls. The calls are words filed in the database; no cut-off is given here.

Key:
[1] = biological target: T1, NAD-dependent protein deacetylase sirtuin-1 (Homo sapiens) (UniProt Q96EB6); assay: Inhibition of His6-tagged SIRT1 (unknown origin) expressed in Escherichia coli BL21 (DE3) deacetylation activity incubated for 30 mins in presence of NAD+; conditions: dose 0.04-10 µM
T1 sequence (whole entry): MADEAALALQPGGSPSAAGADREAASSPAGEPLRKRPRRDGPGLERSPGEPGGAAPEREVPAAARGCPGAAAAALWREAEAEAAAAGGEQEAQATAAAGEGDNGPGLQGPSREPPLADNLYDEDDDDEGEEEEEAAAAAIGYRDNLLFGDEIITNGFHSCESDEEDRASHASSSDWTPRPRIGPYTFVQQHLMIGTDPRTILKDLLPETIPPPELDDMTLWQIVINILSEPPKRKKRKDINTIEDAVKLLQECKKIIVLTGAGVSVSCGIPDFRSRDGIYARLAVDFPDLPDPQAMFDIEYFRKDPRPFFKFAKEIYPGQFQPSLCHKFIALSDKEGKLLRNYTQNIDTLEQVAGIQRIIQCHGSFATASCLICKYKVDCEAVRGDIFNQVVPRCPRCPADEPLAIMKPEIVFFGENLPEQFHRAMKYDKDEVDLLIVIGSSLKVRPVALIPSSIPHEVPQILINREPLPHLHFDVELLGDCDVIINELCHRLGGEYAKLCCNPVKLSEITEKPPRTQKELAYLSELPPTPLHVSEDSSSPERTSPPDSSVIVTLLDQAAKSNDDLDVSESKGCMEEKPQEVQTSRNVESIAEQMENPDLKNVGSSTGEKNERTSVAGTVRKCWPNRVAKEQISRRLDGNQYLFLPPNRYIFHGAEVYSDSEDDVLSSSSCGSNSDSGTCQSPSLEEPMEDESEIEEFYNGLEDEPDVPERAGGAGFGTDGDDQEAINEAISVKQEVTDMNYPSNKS

[2] = biological target: T1, NAD-dependent protein deacetylase sirtuin-1 (Homo sapiens); assay: Inhibition of His6-tagged SIRT1 (unknown origin) expressed in Escherichia coli BL21 (DE3) at 1 uM using Fluor-de-Lys-Ac-Gly-Gly-Lys(ac)-AMC peptide as substrate incubated for 5 mins by fluorescence assay
How it was run: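 Conditions as the FLucK529ac deacetylase assay (100 nM SirT1, sirtuin buffer 2) but with 10 µM Ac-Gly-Gly-Lys(ac)-AMC substrate and inhibitors at 1 µM. Stopped with equal volume 2× trypsin (0.1 mg/mL); released coumarin read after 5 min RT, ex 355/em 460 nm.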

[3] = biological target: T2, NAD-dependent protein deacetylase sirtuin-3, mitochondrial (Homo sapiens) (UniProt Q9NTG7); assay: Binding affinity to His6-tagged/TEV fused SIRT3 (unknown origin) expressed in Escherichia coli BL21 (DE3) assessed as thermal stability at 90 uM using H3K18Ac as substrate incubated for 20 mins in presence of NAD+ by GloMelt thermal shift assay
T2 sequence (whole entry): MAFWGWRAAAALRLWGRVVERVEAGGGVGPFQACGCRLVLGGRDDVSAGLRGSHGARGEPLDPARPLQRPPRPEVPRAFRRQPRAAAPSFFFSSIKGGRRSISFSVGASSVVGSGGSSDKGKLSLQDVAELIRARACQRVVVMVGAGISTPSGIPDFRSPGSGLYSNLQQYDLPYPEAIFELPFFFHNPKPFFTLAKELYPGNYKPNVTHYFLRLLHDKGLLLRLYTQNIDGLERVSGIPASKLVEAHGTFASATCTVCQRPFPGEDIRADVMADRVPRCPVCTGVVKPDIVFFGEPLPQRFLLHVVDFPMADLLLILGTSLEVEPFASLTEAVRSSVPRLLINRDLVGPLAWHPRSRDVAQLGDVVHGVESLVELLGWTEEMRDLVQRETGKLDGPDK
How it was run: (§1)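 SirT1 or SirT3 at 8 µM with 1 mM NAD⁺ and 0.25 mM H3K18ac; SirT2 at 16 µM with 1 mM NAD⁺ and 0.5 mM H4K16ac. Compound 90 µM, 20 min RT before dye addition and melting; ΔTm from melting curves.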

[4] = biological target: T3, NAD-dependent protein deacetylase sirtuin-2 (Homo sapiens) (UniProt Q8IXJ6); assay: Binding affinity to His6-tagged/TEV fused SIRT2 (unknown origin) expressed in Escherichia coli BL21 (DE3) assessed as thermal stability at 90 uM using H4K16Ac as substrate incubated for 20 mins in presence of NAD+ by GloMelt thermal shift assay; how it was run: as §1
T3 sequence (whole entry): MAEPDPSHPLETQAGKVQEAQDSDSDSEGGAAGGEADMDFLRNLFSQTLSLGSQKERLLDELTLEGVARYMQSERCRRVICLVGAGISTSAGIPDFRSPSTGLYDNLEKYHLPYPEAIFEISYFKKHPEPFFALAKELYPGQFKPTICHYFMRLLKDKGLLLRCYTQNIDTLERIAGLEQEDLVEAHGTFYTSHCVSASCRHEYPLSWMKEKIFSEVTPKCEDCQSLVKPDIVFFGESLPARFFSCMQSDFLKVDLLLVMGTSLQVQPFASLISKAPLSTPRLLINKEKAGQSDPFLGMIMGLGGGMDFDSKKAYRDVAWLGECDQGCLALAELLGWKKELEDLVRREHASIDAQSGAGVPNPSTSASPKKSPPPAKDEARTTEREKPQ

[5] = biological target: T1, NAD-dependent protein deacetylase sirtuin-1 (Homo sapiens); assay: Binding affinity to His6-tagged SIRT1 (unknown origin) expressed in Escherichia coli BL21 (DE3) assessed as increase in thermal stability at 0.1 mM and 41.5 degreeC using H3K18Ac peptide as substrate incubated for 10 mins in presence of NAD+ by SYPRO orange thermal shift assay
[6] = biological target: T1, NAD-dependent protein deacetylase sirtuin-1 (Homo sapiens); assay: Binding affinity to His6-tagged SIRT1 (unknown origin) expressed in Escherichia coli BL21 (DE3) assessed as thermal stability at 90 uM using H3K18Ac as substrate incubated for 20 mins in presence of NAD+ by GloMelt thermal shift assay; how it was run: as §1

| inhibition [1] | inhibition [2] | Activity [3] | Activity [4] | Activity [5] | Activity [6] | Structure (SMILES) |
| --- | --- | --- | --- | --- | --- | --- |
| Dose-Dependent Effect | inactive | inactive | inactive | Active | Active | NC(=O)C1CN(Cc2ccc3nonc3c2)c2ccccc2O1 (stereo unspecified) |
| Dose-Dependent Effect | – | – | – | Active | – | NC(=O)C1CCCc2c1[nH]c1ccc(Cl)cc21 (stereo unspecified) |
| – | – | inactive | inactive | – | Active | N#Cc1ccccc1CN1CC(C(N)=O)Oc2ccccc21 (stereo in doubt; 4.27) |
